Tests used:
[1] = Relative bioavailability study: safety and tolerability; format: in vivo, human
[2] = Lowest observed adverse effect level in dogs; format: in vivo
[3] = Multiple ascending dose part; format: in vivo, human; settings: for AUC / Cmax / Tmax: human, plasma, oral, multiple‐dose; for AUC: AUC0‐24, geometric mean (%CVb); for Cmax: geometric mean (%CVb); for Tmax: median (range)
[4] = Multiple ascending dose part; format: in vivo, human
How it was run: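 Healthy men, double-blind, randomized 6 active:2 placebo per cohort. Oral test compound or placebo once daily for 14 days, each dose after a moderate-fat meal (~600 calories, ~30% from fat). An expansion cohort (24 planned) assessed GI tolerability. Monitoring covered AEs, physical exams, vital signs, ECGs, clinical labs, suicidal risk, and GI and hepatobiliary abnormalities. AEs were MedDRA 21.0-coded and summarized descriptively.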

[5] = tested on: HIV‐1 subtypes; assay: Inhibition across HIV‐1 subtypes; settings: background statement, no reference given
[6] = 50 mg once daily for 14 days (N = 6)
[7] = 100 mg once daily for 14 days (N = 6)
[8] = 200 mg once daily for 14 days (N = 25; cohort 5 and expansion cohort)
[9] = 320 mg once daily for 14 days (N = 7)
[10] = Part 2, across 58 participants (GSK3640254 n = 44 or placebo n = 14)

SMILES: C=C(C)[C@@H]1CC[C@]2(NCCN3CCS(=O)(=O)CC3)CC[C@]3(C)[C@H](CC[C@@H]4[C@@]5(C)CC=C(C6=CC[C@@](CF)(C(=O)O)CC6)C(C)(C)[C@@H]5CC[C@]43C)[C@@H]12 [GSK3640254]
- changes in laboratory values, vital signs, or ECG parameters ([1]; in vivo): No clinically significant changes in laboratory values, vital signs, or ECG parameters
- participants reporting at least one AE ([1]; of the 14 total participants, all mild): 50%
- maximum recommended starting dose [MRSD] based on lowest observed adverse effect level in dogs ([2]; calculated from dog level of 1 mg/kg): approximately 3.2 mg
- lowest observed adverse effect level ([2]; dogs, absence of a NOAEL in dogs): 1 mg/kg
- AUC ([3]; 50 mg, Day 1, 50 mg, N = 6): 2860 ng·h/mL
- Cmax ([3]; 50 mg, Day 1, 50 mg, N = 6): 215 ng/mL
- Tmax ([3]; 50 mg, Day 1, 50 mg, N = 6): 3.8 h
- AUC ([3]; 100 mg, Day 1, 100 mg, N = 6): 6800 ng·h/mL
- Cmax ([3]; 100 mg, Day 1, 100 mg, N = 6): 536 ng/mL
- Tmax ([3]; 100 mg, Day 1, 100 mg, N = 6): 4.3 h
- AUC ([3]; 320 mg, Day 1, 320 mg, N = 7): 13500 ng·h/mL
- Cmax ([3]; 320 mg, Day 1, 320 mg, N = 7): 1040 ng/mL
- Tmax ([3]; 320 mg, Day 1, 320 mg, N = 7): 4 h
- increase in exposure upon repeat dosing ([3]; in vivo): two‐ to three‐fold
- dose‐proportionality of Cmax and AUC ([3]; multiple‐dose administration 50‐320 mg): trend toward less than dose‐proportional increases in exposure
- time to steady state ([3]; repeat once‐daily dosing): ≤ 8 days
- attainment of steady state (slope of trough concentration vs time close to zero) ([3]; trough concentrations from all participants): ≤ 8 days
- Adverse event: Abdominal distension [4, 6]: 0 n (%)
- Adverse event: Abdominal pain [4, 6]: 1 (17) n (%)
- Adverse event: Abnormal dreams [4, 6]: 0 n (%)
- Adverse event: Agitation [4, 6]: 0 n (%)
- Adverse event: Any event [4, 6]: 4 (67) n (%)
- Adverse event: Arthropod bite [4, 6]: 0 n (%)
- Adverse event: Back pain [4, 6]: 0 n (%)
- Adverse event: Catheter‐site bruise [4, 6]: 0 n (%)
- Adverse event: Catheter‐site pain [4, 6]: 0 n (%)
- Adverse event: Constipation [4, 6]: 0 n (%)
- Adverse event: Contact dermatitis [4, 6]: 1 (17) n (%)
- Adverse event: Contusion [4, 6]: 1 (17) n (%)
- Adverse event: Disturbance in attention [4, 6]: 0 n (%)
- Adverse event: Dizziness [4, 6]: 1 (17) n (%)
- Adverse event: Dry skin [4, 6]: 0 n (%)
- Adverse event: Fatigue [4, 6]: 2 (33) n (%)
- Adverse event: Gastrointestinal disorders [4, 6]: 2 (33) n (%)
- Adverse event: Headache [4, 6]: 3 (50) n (%)
- Adverse event: Lethargy [4, 6]: 0 n (%)
- Adverse event: Musculoskeletal stiffness [4, 6]: 1 (17) n (%)
- Adverse event: Nausea [4, 6]: 0 n (%)
- Adverse event: Oropharyngeal pain [4, 6]: 0 n (%)
- Adverse event: Rash [4, 6]: 0 n (%)
- Adverse event: Somnolence [4, 6]: 1 (17) n (%)
- Adverse event: Vessel puncture site bruise [4, 6]: 0 n (%)
- Adverse event: Abdominal distension [4, 7]: 0 n (%)
- Adverse event: Abdominal pain [4, 7]: 0 n (%)
- Adverse event: Abnormal dreams [4, 7]: 0 n (%)
- Adverse event: Agitation [4, 7]: 1 (17) n (%)
- Adverse event: Any event [4, 7]: 5 (83) n (%)
- Adverse event: Arthropod bite [4, 7]: 0 n (%)
- Adverse event: Back pain [4, 7]: 1 (17) n (%)
- Adverse event: Catheter‐site bruise [4, 7]: 1 (17) n (%)
- Adverse event: Catheter‐site pain [4, 7]: 0 n (%)
- Adverse event: Constipation [4, 7]: 0 n (%)
- Adverse event: Contact dermatitis [4, 7]: 0 n (%)
- Adverse event: Contusion [4, 7]: 1 (17) n (%)
- Adverse event: Disturbance in attention [4, 7]: 0 n (%)
- Adverse event: Dizziness [4, 7]: 2 (33) n (%)
- Adverse event: Dry skin [4, 7]: 0 n (%)
- Adverse event: Fatigue [4, 7]: 1 (17) n (%)
- Adverse event: Gastrointestinal disorders [4, 7]: 0 n (%)
- Adverse event: Headache [4, 7]: 1 (17) n (%)
- Adverse event: Lethargy [4, 7]: 0 n (%)
- Adverse event: Musculoskeletal stiffness [4, 7]: 0 n (%)
- Adverse event: Nausea [4, 7]: 0 n (%)
- Adverse event: Oropharyngeal pain [4, 7]: 0 n (%)
- Adverse event: Rash [4, 7]: 0 n (%)
- Adverse event: Somnolence [4, 7]: 0 n (%)
- Adverse event: Vessel puncture site bruise [4, 7]: 0 n (%)
- Adverse event: Abdominal distension [4, 8]: 1 (4) n (%)
- Adverse event: Abdominal pain [4, 8]: 1 (4) n (%)
- Adverse event: Abnormal dreams [4, 8]: 2 (8) n (%)
- Adverse event: Agitation [4, 8]: 1 (4) n (%)
- Adverse event: Any event [4, 8]: 19 (76) n (%)
- Adverse event: Arthropod bite [4, 8]: 0 n (%)
- Adverse event: Back pain [4, 8]: 2 (8) n (%)
- Adverse event: Catheter‐site bruise [4, 8]: 1 (4) n (%)
- Adverse event: Catheter‐site pain [4, 8]: 0 n (%)
- Adverse event: Constipation [4, 8]: 2 (8) n (%)
- Adverse event: Contact dermatitis [4, 8]: 7 (28) n (%)
- Adverse event: Contusion [4, 8]: 3 (12) n (%)
- Adverse event: Disturbance in attention [4, 8]: 1 (4) n (%)
- Adverse event: Dizziness [4, 8]: 2 (8) n (%)
- Adverse event: Dry skin [4, 8]: 0 n (%)
- Adverse event: Fatigue [4, 8]: 1 (4) n (%)
- Adverse event: Gastrointestinal disorders [4, 8]: 6 (24) n (%)
- Adverse event: Headache [4, 8]: 3 (12) n (%)
- Adverse event: Lethargy [4, 8]: 1 (4) n (%)
- Adverse event: Musculoskeletal stiffness [4, 8]: 1 (4) n (%)
- Adverse event: Nausea [4, 8]: 1 (4) n (%)
- Adverse event: Oropharyngeal pain [4, 8]: 1 (4) n (%)
- Adverse event: Rash [4, 8]: 1 (4) n (%)
- Adverse event: Somnolence [4, 8]: 0 n (%)
- Adverse event: Vessel puncture site bruise [4, 8]: 1 (4) n (%)
- Adverse event: Abdominal distension [4, 9]: 0 n (%)
- Adverse event: Abdominal pain [4, 9]: 0 n (%)
- Adverse event: Abnormal dreams [4, 9]: 0 n (%)
- Adverse event: Agitation [4, 9]: 0 n (%)
- Adverse event: Any event [4, 9]: 6 (86) n (%)
- Adverse event: Arthropod bite [4, 9]: 2 (29) n (%)
- Adverse event: Back pain [4, 9]: 0 n (%)
- Adverse event: Catheter‐site bruise [4, 9]: 0 n (%)
- Adverse event: Catheter‐site pain [4, 9]: 1 (14) n (%)
- Adverse event: Constipation [4, 9]: 0 n (%)
- Adverse event: Contact dermatitis [4, 9]: 0 n (%)
- Adverse event: Contusion [4, 9]: 0 n (%)
- Adverse event: Disturbance in attention [4, 9]: 0 n (%)
- Adverse event: Dizziness [4, 9]: 1 (14) n (%)
- Adverse event: Dry skin [4, 9]: 1 (14) n (%)
- Adverse event: Fatigue [4, 9]: 0 n (%)
- Adverse event: Gastrointestinal disorders [4, 9]: 2 (29) n (%)
- Adverse event: Headache [4, 9]: 2 (29) n (%)
- Adverse event: Lethargy [4, 9]: 1 (14) n (%)
- Adverse event: Musculoskeletal stiffness [4, 9]: 0 n (%)
- Adverse event: Nausea [4, 9]: 1 (14) n (%)
- Adverse event: Oropharyngeal pain [4, 9]: 1 (14) n (%)
- Adverse event: Rash [4, 9]: 0 n (%)
- Adverse event: Somnolence [4, 9]: 1 (14) n (%)
- Adverse event: Vessel puncture site bruise [4, 9]: 0 n (%)
- participants reporting palpitations ([4]; Part 2, 200‐mg + expansion cohort, one participant, mild, unrelated to study drug): 2%
- most common AEs: contact dermatitis [4, 10]: 13.8%
- most common AEs: dizziness [4, 10]: 12.1%
- most common AEs: headache [4, 10]: 25.9%
- participants discontinued because of grade 1 maculopapular rash ([4]; expansion cohort, one participant): 2%
- inhibition across HIV‐1 subtypes [5]: broad‐spectrum inhibition across various HIV‐1 subtypes
